Values after ≈ are worked out from the molar mass of the structure shown.
How the values were obtained:
[1] = molecular target: hERG (KCNH2) potassium channel (Homo sapiens, UniProt Q12809); test: Inhibition of hERG potassium channel assessed as maximum inhibition rate at 40 uM at -80 mV holding potential incubated for 120 seconds by whole cell-automated voltage clamp analysis assay relative to control; type: toxicity; details: time 120 sec
Outline: (§1)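 Automated whole-cell patch clamp, holding potential −80 mV. Voltage protocol applied every 20 s. Baseline set with external solution containing 0.1% DMSO and stabilised 3 min. Compound applied until steady state, at least 3 min, then washout. Maximum tested concentration 40 μM, or 3 μM for cisapride as positive control.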

[2] = molecular target: Voltage-gated inwardly rectifying potassium channel KCNH2 (Homo sapiens, UniProt Q12809); test: Inhibition of hERG potassium channel assessed as […] at -80 mV holding potential incubated for 120 seconds by whole cell-automated voltage clamp analysis assay; type: toxicity; outline: as §1
Escherichia coli [3] = test: Antibacterial activity against ESBL-producing Escherichia coli ATCC 35218 strains 15 1 to 3 assessed as reduction in bacterial growth incubated for 18 to 20 hrs by CLSI based microdilution method; type: functional; details: time 18-20 hrs
Outline: (§2)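 CLSI broth microdilution. Compounds in DMSO (levofloxacin and meropenem in water), serial twofold dilutions in broth, 64 to 0.008 μg/mL. […] Results reported as MIC ranges across strains.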

Staphylococcus aureus [4] = test: Antibacterial activity against methicillin-sensitive Staphylococcus aureus strains 15 1 to 4 assessed as reduction in bacterial growth incubated for 18 to 20 hrs by CLSI based microdilution method; type: functional; details: time 18-20 hrs
Outline: (§3)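 Broth microdilution per CLSI. Compounds dissolved in DMSO (levofloxacin and meropenem in water) as 64 μg/mL stock, then serial twofold dilutions in broth giving 64 to 0.008 μg/mL. […] Clinical isolates tested as several strains per group; racemic GP-1 served as positive control; values given as MIC ranges.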

Escherichia coli [5] = test: Antibacterial activity against Escherichia coli ATCC 35218 strains 15 1 to 3 assessed as reduction in bacterial growth incubated for 18 to 20 hrs by CLSI based microdilution method; type: functional; details: time 18-20 hrs; outline: as §2
Pseudomonas aeruginosa [6] = test: Antibacterial activity against multidrug resistant Pseudomonas aeruginosa strains 15 1 to 3 assessed as reduction in bacterial growth incubated for 18 to 20 hrs by CLSI based microdilution method; type: functional; details: time 18-20 hrs; outline: as §3
[7] = system: Staphylococcus epidermidis; test: Antibacterial activity against methicillin-sensitive Staphylococcus epidermidis strains 15 1 to 4 assessed as reduction in bacterial growth incubated for 18 to 20 hrs by CLSI based microdilution method; type: functional; details: time 18-20 hrs; outline: as §3
[8] = Metabolic stability in rat liver microsome assessed as metabolic bioavailability at 0.1 uM in presence of NADPH incubated upto 60 mins by LC-MS/MS analysis; type: ADME; details: liver microsomes
Outline: (§4)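 Compound at 0.1 μM final, in 0.01% DMSO with 0.005% BSA. Incubated with rat or human liver microsomes at 0.33 mg/mL in 0.1 M Tris-HCl, pH 7.4, with 5 mM MgCl₂ and 1 mM NADPH, at 37 °C. Samples at 0, 7, 17, 30 and 60 min quenched with cold methanol and analysed by LC-MS/MS. Half-life, Cl_int and MF% derived as previously described.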

[9] = Metabolic stability in rat liver microsome assessed as elimination half life at 0.1 uM in presence of NADPH incubated upto 60 mins by LC-MS/MS analysis; type: ADME; details: liver microsomes, read-out: beta t1/2; outline: as §4
Acinetobacter baumannii [10] = test: Antibacterial activity agains OXA23-producing multidrug resistant Acinetobacter baumannii assessed as reduction in bacterial growth incubated for 18 to 20 hrs by CLSI based microdilution method; type: functional; details: time 18-20 hrs; outline: as §3
Escherichia coli [11] = test: Antibacterial activity against multidrug resistant wild type Escherichia coli NCTC 13353 assessed as reduction in bacterial growth incubated for 18 to 20 hrs by CLSI based microdilution method; type: functional; details: time 18-20 hrs; outline: as §3
Pseudomonas aeruginosa [12] = test: Antibacterial activity against wild type Pseudomonas aeruginosa ATCC 27853 assessed as reduction in bacterial growth incubated for 18 to 20 hrs by CLSI based microdilution method; type: functional; details: time 18-20 hrs; outline: as §2
[13] = Metabolic stability in human liver microsome assessed as intrinsic clearance at 0.1 uM in presence of NADPH incubated upto 60 mins by LC-MS/MS analysis; type: ADME; details: microsomes, 1 h; outline: as §4
[14] = Metabolic stability in human liver microsome assessed as elimination half life at 0.1 uM in presence of NADPH incubated upto 60 mins by LC-MS/MS analysis; type: ADME; details: liver microsomes, read-out: beta t1/2; outline: as §4
Escherichia coli [15] = test: Antibacterial activity against ESBL-producing multidrug resistant Escherichia coli assessed as reduction in bacterial growth incubated for 18 to 20 hrs by CLSI based microdilution method; type: functional; details: time 18-20 hrs; outline: as §3
Escherichia coli [16] = test: Antibacterial activity against multidrug resistant wild type Escherichia coli ATCC BAA-2340 assessed as reduction in bacterial growth incubated for 18 to 20 hrs by CLSI based microdilution method; type: functional; details: time 18-20 hrs; outline: as §3
[17] = Metabolic stability in human liver microsome assessed as metabolic bioavailability at 0.1 uM in presence of NADPH incubated upto 60 mins by LC-MS/MS analysis; type: ADME; details: liver microsomes; outline: as §4
[18] = Metabolic stability in rat liver microsome assessed as intrinsic clearance at 0.1 uM in presence of NADPH incubated upto 60 mins by LC-MS/MS analysis; type: ADME; details: microsomes, 1 h; outline: as §4
Acinetobacter baumannii [19] = test: Antibacterial activity against wild type Acinetobacter baumannii NCTC 13304 assessed as reduction in bacterial growth incubated for 18 to 20 hrs by CLSI based microdilution method; type: functional; details: time 18-20 hrs; outline: as §3
Klebsiella pneumoniae [20] = test: Antibacterial activity against KPC2-producing multidrug resistant Klebsiella pneumoniae assessed as reduction in bacterial growth incubated for 18 to 20 hrs by CLSI based microdilution method; type: functional; details: time 18-20 hrs; outline: as §3
Klebsiella pneumoniae [21] = test: Antibacterial activity agains wild type Klebsiella pneumoniae ATCC BAA-2470 assessed as reduction in bacterial growth incubated for 18 to 20 hrs by CLSI based microdilution method; type: functional; details: time 18-20 hrs; outline: as §3
Klebsiella pneumoniae [22] = test: Antibacterial activity agains wild type Klebsiella pneumoniae ATCC BAA-1705 assessed as reduction in bacterial growth incubated for 18 to 20 hrs by CLSI based microdilution method; type: functional; details: time 18-20 hrs; outline: as §2
Pseudomonas aeruginosa [23] = test: Antibacterial activity against IMP4-producing multidrug resistant Pseudomonas aeruginosa assessed as reduction in bacterial growth incubated for 18 to 20 hrs by CLSI based microdilution method; type: functional; details: time 18-20 hrs; outline: as §3
Staphylococcus aureus [24] = test: Antibacterial activity against methicillin-resistant Staphylococcus aureus strains 15 1 to 4 assessed as reduction in bacterial growth incubated for 18 to 20 hrs by CLSI based microdilution method; type: functional; details: time 18-20 hrs; outline: as §3

Chain of hERG (KCNH2) potassium channel (Q12809 whole entry): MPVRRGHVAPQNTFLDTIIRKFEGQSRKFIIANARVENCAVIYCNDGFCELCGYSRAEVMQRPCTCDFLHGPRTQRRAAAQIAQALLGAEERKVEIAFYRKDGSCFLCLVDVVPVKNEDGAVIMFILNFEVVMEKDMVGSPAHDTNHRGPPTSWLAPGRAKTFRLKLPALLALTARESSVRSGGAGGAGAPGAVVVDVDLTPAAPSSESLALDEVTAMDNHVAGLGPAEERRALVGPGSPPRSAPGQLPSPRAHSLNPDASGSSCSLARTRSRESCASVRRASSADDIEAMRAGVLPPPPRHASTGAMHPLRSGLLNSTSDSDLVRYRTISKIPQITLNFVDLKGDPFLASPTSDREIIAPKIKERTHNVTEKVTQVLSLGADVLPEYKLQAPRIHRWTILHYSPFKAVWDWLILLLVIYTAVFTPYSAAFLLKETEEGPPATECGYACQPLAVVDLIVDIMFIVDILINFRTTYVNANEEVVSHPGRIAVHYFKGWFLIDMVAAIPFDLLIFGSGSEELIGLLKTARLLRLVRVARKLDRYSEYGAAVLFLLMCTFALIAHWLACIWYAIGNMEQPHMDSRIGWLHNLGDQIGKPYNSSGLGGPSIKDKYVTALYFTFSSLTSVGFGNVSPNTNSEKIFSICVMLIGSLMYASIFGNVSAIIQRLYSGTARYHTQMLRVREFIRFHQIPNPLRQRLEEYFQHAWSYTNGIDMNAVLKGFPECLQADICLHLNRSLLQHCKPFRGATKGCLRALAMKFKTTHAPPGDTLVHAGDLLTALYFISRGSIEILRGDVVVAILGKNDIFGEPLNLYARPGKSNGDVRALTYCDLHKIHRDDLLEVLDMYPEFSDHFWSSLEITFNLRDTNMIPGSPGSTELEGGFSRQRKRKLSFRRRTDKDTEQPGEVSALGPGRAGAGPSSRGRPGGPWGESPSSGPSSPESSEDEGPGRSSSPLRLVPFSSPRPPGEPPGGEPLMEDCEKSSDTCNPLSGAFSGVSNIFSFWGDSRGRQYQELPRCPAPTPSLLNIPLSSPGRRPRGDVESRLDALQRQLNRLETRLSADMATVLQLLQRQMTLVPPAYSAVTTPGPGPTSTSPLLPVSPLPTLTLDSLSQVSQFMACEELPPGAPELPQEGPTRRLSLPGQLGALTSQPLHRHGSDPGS
Chain of Voltage-gated inwardly rectifying potassium channel KCNH2 (Q12809 whole entry): as above

SMILES	inhibition at 2 min, 40 µM [1]	IC50 [2]	MIC (Escherichia coli [3])	MIC (Staphylococcus aureus [4])	MIC (Escherichia coli [5])	MIC (Pseudomonas aeruginosa [6])	MIC [7]	MIC (Acinetobacter baumannii [10])	MIC (Escherichia coli [11])	MIC (Pseudomonas aeruginosa [12])	MIC (Escherichia coli [15])	MIC (Escherichia coli [16])	MIC (Acinetobacter baumannii [19])	MIC (Klebsiella pneumoniae [20])	MIC (Klebsiella pneumoniae [21])	MIC (Klebsiella pneumoniae [22])	MIC (Pseudomonas aeruginosa [23])	also measured
CCC(CN)=C1CN(c2nc(Oc3cnc(C4CC4)nc3)nc3[nH]c4c(NC)cc(F)cc4c23)C1	62%	23.4 µM	0.03 µg/mL (≈ 0.0632 µM)	< 0.008 µg/mL	0.015 µg/mL (≈ 0.0316 µM)	0.5 µg/mL (≈ 1.05 µM)	< 0.008 µg/mL	–	–	–	–	–	–	–	–	–	–	–
[2H]C([2H])([2H])Nc1cc(F)cc2c1[nH]c1nc(Oc3cnc(C)nc3)nc(N3CC(=C(CC)CN)C3)c12	–	–	–	–	–	–	–	0.25 µg/mL (≈ 0.554 µM)	0.125 µg/mL (≈ 0.277 µM)	2 µg/mL (≈ 4.43 µM)	0.5 µg/mL (≈ 1.11 µM)	0.25 µg/mL (≈ 0.554 µM)	0.25 µg/mL (≈ 0.554 µM)	1 µg/mL (≈ 2.21 µM)	2 µg/mL (≈ 4.43 µM)	4 µg/mL (≈ 8.86 µM)	4 µg/mL (≈ 8.86 µM)	Fh at 1 h, 0.1 µM [8]: 41%; half-life at 0.1 µM [9]: 0.548 h; CLH [13]: 20 mL/min/g; half-life at 0.1 µM [14]: 1.75 h; Fh at 1 h, 0.1 µM [17]: 49.6%; CLH [18]: 63.9 mL/min/g
CNc1cc(F)cc2c1[nH]c1nc(Oc3cnc(C)nc3)nc(N3CC(=C(C)CO)C3)c12	–	–	> 64 µg/mL	< 0.03 µg/mL	0.25 µg/mL (≈ 0.574 µM)	> 64 µg/mL	< 0.03 µg/mL	–	–	–	–	–	–	–	–	–	–	–
CNc1cc(F)cc2c1[nH]c1nc(Oc3cnc(C)nc3)nc(N3CC(=C(Cl)CN)C3)c12	34.3%	> 40 µM	1 µg/mL (≈ 2.2 µM)	< 0.008 µg/mL	0.25 µg/mL (≈ 0.55 µM)	8 µg/mL (≈ 17.6 µM)	< 0.008 µg/mL	–	–	–	–	–	–	–	–	–	–	–
C[C@@H](O)[C@H]1C(=O)N2C(C(=O)O)=C(S[C@@H]3CN[C@H](C(=O)N(C)C)C3)[C@H](C)[C@H]12 [MEROPENEM]	–	–	–	–	–	–	–	> 32 µg/mL	0.06 µg/mL (≈ 0.156 µM)	1 µg/mL (≈ 2.61 µM)	0.25 µg/mL (≈ 0.652 µM)	4 µg/mL (≈ 10.4 µM)	> 32 µg/mL	≥ 64 µg/mL	16 µg/mL (≈ 41.7 µM)	16 µg/mL (≈ 41.7 µM)	8 µg/mL (≈ 20.9 µM)	–
CNc1cc(F)cc2c1[nH]c1nc(Oc3cnc(C)nc3)nc(N3CCC(=C(F)CN)CC3)c12	70.4%	18.4 µM	0.5 µg/mL (≈ 1.07 µM)	0.015 µg/mL (≈ 0.0322 µM)	0.06 µg/mL (≈ 0.129 µM)	> 8 µg/mL	< 0.008 µg/mL	–	–	–	–	–	–	–	–	–	–	MIC (Staphylococcus aureus [24]): 0.015 µg/mL (≈ 0.0322 µM)

From ChEMBL document CHEMBL5096186, “Design, Synthesis, and Biological Evaluation of Novel Pyrimido[4,5-b]indole Derivatives Against Gram-Negative Multidrug-Resistant Pathogens” (J Med Chem, 2021)
